Source: PMC3756293 (Translational Psychiatry, 2013)
Entries after “also recorded” stand apart in the source; their conditions may differ. Where two headings read alike, the source gives them in different places.

Key:
[1] = Plasma pharmacokinetics of ABT-384 and metabolites after five daily doses; assay type: in vivo, human
[2] = CSF pharmacokinetics of ABT-384 and acid metabolite after five daily doses; assay type: in vivo, human; details: for CSF levels as percent of the free plasma levels / CSF levels as percent of the total plasma levels: 1-50 mg QD for 5 days; for CSF/free plasma exposure ratio: across the dose range tested (1-50 mg QD)
In short: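 Two subjects received 50 mg QD for 5 days. CSF was drawn by catheter before dosing, every 30 min for 8 h, and at 9, 12, 16 and 24 h. Other subjects were sampled hourly during the D4 cortisol infusions plus set post-dose times. Parent and acid metabolite were measured by validated HPLC–MS with D6 stable-label internal standards, injected directly without online solid-phase extraction.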

[3] = 1 mg ABT-384 QD for 7 days; cited from earlier work
[4] = target: T1, 11-beta-hydroxysteroid dehydrogenase type 1 (HSD-1) (Homo sapiens, UniProt P28845); assay type: in vivo; details: regimens of 1-50 mg ABT-384 QD for 5 days, spot urine
T1 sequence (P28845 whole entry): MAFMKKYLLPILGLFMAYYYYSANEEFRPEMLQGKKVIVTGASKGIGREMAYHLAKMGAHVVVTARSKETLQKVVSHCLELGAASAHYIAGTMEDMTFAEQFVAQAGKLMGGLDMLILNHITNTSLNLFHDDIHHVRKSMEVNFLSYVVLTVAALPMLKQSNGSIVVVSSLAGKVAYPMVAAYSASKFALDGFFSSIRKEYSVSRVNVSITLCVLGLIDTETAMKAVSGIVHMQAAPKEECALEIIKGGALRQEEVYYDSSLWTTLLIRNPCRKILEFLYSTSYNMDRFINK

[5] = target: T1, 11-beta-hydroxysteroid dehydrogenase type 1 (HSD-1); assay type: in vivo
In short: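 During primed continuous D4 cortisol infusions after five daily doses, plasma was collected hourly. Labeled cortisol and cortisone were measured by mass spectrometry, and the plasma D3 cortisol/D3 cortisone ratio served as a measure of total-body HSD-1 activity.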

[6] = target: T1, 11-beta-hydroxysteroid dehydrogenase type 1 (HSD-1); experiment: Peripheral HSD-1 inhibition: 1-; assay type: in vivo
In short: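 Plasma was sampled hourly during two 8 h D4 cortisol infusions on Days 5–6, after 5 days of once-daily dosing. Inhibition = 1 − (plasma D3 cortisol/plasma D4 cortisol), where 1 approximates the steady-state ratio seen in untreated control subjects. Values are given per time point across both infusions (16 time points).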

[7] = target: T1, 11-beta-hydroxysteroid dehydrogenase type 1 (HSD-1); assay type: in vivo; remark: listed apart in the source
[8] = Safety and tolerability in the clinical study; assay type: in vivo, human
In short: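 This open-label, single-site multiple-dose study ran 1–50 mg QD for 5 days. Subjects were confined from Day −1 until at least 48 h after CSF catheter removal, and adverse events were recorded until 30 days after the last dose.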

HSD-1 = HSD-1 (Homo sapiens, UniProt P28845); experiment: HSD-1 binding and dissociation kinetics in vitro; details: data on file
Chain of HSD-1 (P28845 whole entry): as above

[9] = Preclinical tissue distribution, liver relative to plasma; assay type: in vivo; details: rats; data on file
[10] = as above; assay type: in vivo; details: monkeys; data on file
[11] = target: T1, 11-beta-hydroxysteroid dehydrogenase type 1 (HSD-1); details: cited from earlier work
[12] = daily doses up to 100 mg, healthy volunteers and elderly subjects; cited from earlier work
[13] = 1-50 mg ABT-384 QD for 5 days, healthy men

O=C(O)C(O)(c1cccs1)c1cccs1 [Acid Metabolite]
mean acid metabolite/parent AUC0-24 ratio in plasma ([1]; plasma): < 20% | mean acid metabolite/parent Cmax ratio in plasma ([1]; plasma): < 10% | mean metabolite/parent Cmax ratio ([1]; plasma, 1-50 mg QD for 5 days): 6–9% | CSF levels as percent of the free plasma levels [2]: 110–150% | CSF levels as percent of the total plasma levels [2]: 3–4% | mean acid metabolite/parent AUC0-24 ratio in CSF ([2]; CSF): 70–90% | mean acid metabolite/parent Cmax ratio in CSF ([2]; CSF): ~40% | CSF/free plasma exposure ratio [2]: greater than 1 | mean plasma Cmax [3]: 0.31 ng/mL

CC(C)(C(=O)NC1C2CC3CC1CC(C(N)=O)(C3)C2)N1CCN(c2ccc(C(F)(F)F)cn2)CC1 (centres unmarked) [ABT-384]
time to peak levels in the plasma ([1]; after last dose on Day 5, 1-50 mg QD): 1.5 to 3 h | plasma Cmax at which full peripheral HSD-1 inhibition was observed ([1]; man): ~2 ng/mL | CSF levels as percent of the free plasma levels [2]: 10–50% | CSF levels as percent of the total plasma levels [2]: 0.3–1% | CSF/free plasma exposure ratio [2]: less than 0.5 | time to peak levels in the CSF ([2]; after last dose on Day 5): 2.5 to 5 h | hepatic HSD-1 inhibition [4]: full hepatic HSD-1 inhibition | peripheral HSD-1 inhibition ([5]; 1 mg QD, each hour from 33 to 40 h after the last dose): 81–87% | peripheral HSD-1 inhibition ([5]; ABT-384 1 mg daily, five daily doses, up to 40 h after last dose): ≥ 81% | peripheral HSD-1 inhibition ([5]; ABT-384 regimens ⩾2 mg daily, five daily doses, up to 40 h after last dose): ≥ 88% | HSD-1 inhibition predicted from plasma Cmax ([5]; plasma Cmax ~2 ng ml^−1, assuming reversible inhibition, in the absence of preferential tissue distribution): ~60% | peripheral HSD-1 inhibition ([6]; 1 mg regimen, at 40 h after the last dose): ~86% | peripheral HSD-1 inhibition ([6]; 1 mg regimen, each of eight time points up to 8 h after the last dose): ~90% | peripheral HSD-1 inhibition ([6]; 2, 10 and 50 mg QD, each of 16 time points up to 40 h after the last dose): 91–93% | CNS HSD-1 inhibition (CNS formation of D3 cortisol) ([7]; 1 mg ABT-384 QD for 5 days): partial but substantial CNS HSD-1 inhibition; also recorded: Reduced CNS D3 cortisol formation | intrinsic CSF D3 cortisol compared with the level attained in the absence of study drug ([7]; 1 mg regimen, hours 4-8 of each D4 cortisol infusion): approximately two- to three-fold lower | CNS HSD-1 inhibition (CNS formation of D3 cortisol) ([7]; 2-50 mg ABT-384 QD for 5 days, through 40 h after the last dose): full CNS HSD-1 inhibition; also recorded: essentially complete CNS HSD-1 inhibition; also recorded: Complete blockade of D3 cortisol formation in the CNS | minimum daily dose to achieve full CNS HSD-1 inhibition ([7]; QD dosing): ≤ 2 mg | adrenocorticotropic hormone or cortisol values above normal [8, 13]: No subject showed adrenocorticotropic hormone or cortisol values above normal | changes of clinical laboratory tests, vital signs or electrocardiography parameters [8, 13]: No clinically significant changes | deaths, serious adverse events, discontinuations due to adverse events [8, 13]: No deaths, other serious adverse events or discontinuations due to adverse events occurred | tolerability ([8]; regimens of 1-50 mg ABT-384 QD for 5 days): well tolerated | binding to and dissociation from HSD-1 (HSD-1): rapid binding to, and very slow dissociation from; also recorded: rapid binding, slow dissociation kinetics | distribution to the liver relative to the plasma [9]: preferentially distributes to the liver | distribution to the liver relative to the plasma [10]: preferentially distributes to the liver | decrease of ratio of urine cortisol metabolites to cortisone metabolite ([11]; 1-100 mg ABT-384 QD for 7 days, 24-h urine collection): 87–97% | hepatic HSD-1 inhibition ([11]; regimens from 1 mg daily (1 mg QD for 7 days)): fully inhibited hepatic HSD-1; also recorded: full hepatic HSD-1 inhibition for 24 h | mean plasma Cmax [3]: 9.41 ng/mL | tolerability [12]: generally well tolerated
